Laboratory results taken from paper PMC12078793 (Nature Communications, 2025).
Values belong to the compound of their own block, whether it stands above or below them.

Experiments:
[1] = Blood PTH analog concentrations; assay type: in vivo; settings: female, CD-1, mouse, serum, sc, 10 nmol/kg
[2] = target: bovine serum albumin (bovine) (UniProt P02769); experiment: BLI
pHL2-hPTH1R = target: T1, pHL2-hPTH1R (Homo sapiens, UniProt Q03431); experiment: Receptor internalization in GPG-10 cells; assay type: cell-based; settings: 1x10-8 to 1x10-5 M, fluorescence ratio 485/405, n = 3
T1 sequence (Q03431 106-593 limits assumed): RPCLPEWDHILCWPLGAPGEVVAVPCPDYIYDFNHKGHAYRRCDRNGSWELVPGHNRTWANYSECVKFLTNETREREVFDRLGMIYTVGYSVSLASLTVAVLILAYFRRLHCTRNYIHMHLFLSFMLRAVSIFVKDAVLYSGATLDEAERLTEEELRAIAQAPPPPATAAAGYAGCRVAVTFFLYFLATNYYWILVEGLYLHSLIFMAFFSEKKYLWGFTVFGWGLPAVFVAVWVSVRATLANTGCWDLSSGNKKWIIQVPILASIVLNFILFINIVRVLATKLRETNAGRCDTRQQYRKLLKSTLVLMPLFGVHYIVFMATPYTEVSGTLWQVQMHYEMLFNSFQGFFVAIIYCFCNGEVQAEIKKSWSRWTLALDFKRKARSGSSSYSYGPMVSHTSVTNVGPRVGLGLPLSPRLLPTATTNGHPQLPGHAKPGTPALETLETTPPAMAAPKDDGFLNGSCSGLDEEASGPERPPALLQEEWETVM
Procedure, shortened: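 Assay used HEK293 cells stably expressing glosensor plus hPTH1R with pHluorin2 inserted in the ECD E2 region. Confluent monolayers were rinsed with HBSS (0.1% BSA, 10 mM HEPES, pH 7.4), and baseline was recorded for 10 min: 535 nm emission with alternating 485/405 nm excitation at 1-min cycles. Ligand was then added and reading continued for 90 min. The AUC of the 485/405 ratio vs time was taken at each concentration.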

Sequence of bovine serum albumin (bovine) (P02769 25-607): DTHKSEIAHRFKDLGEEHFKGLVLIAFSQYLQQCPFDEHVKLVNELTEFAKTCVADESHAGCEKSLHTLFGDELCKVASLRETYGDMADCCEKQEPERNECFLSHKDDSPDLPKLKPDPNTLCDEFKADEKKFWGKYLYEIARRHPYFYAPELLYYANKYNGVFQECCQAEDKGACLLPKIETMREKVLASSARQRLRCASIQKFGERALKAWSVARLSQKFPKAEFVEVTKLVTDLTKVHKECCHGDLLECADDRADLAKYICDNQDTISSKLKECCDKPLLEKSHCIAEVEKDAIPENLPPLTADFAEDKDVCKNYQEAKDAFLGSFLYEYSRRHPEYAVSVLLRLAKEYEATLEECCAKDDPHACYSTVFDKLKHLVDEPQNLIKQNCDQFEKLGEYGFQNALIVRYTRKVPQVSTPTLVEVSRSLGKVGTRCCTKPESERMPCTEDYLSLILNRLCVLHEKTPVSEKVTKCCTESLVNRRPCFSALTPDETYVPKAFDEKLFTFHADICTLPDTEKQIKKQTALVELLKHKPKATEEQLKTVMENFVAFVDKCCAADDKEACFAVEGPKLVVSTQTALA

- half-life [1]: 18 min
Compound: CC[C@H](C)[C@H](NC(=O)[C@H](CCC(=O)O)NC(=O)[C@H](CO)NC(=O)[C@@H](NC(=O)[C@@H](N)CO)C(C)C)C(=O)N[C@@H](CCC(N)=O)C(=O)N[C@@H](CC(C)C)C(=O)N[C@@H](CCSC)C(=O)N[C@@H](Cc1cnc[nH]1)C(=O)N[C@@H](CC(N)=O)C(=O)N[C@@H](CC(C)C)C(=O)NCC(=O)N[C@@H](CCCCN)C(=O)N[C@@H](Cc1cnc[nH]1)C(=O)N[C@@H](CC(C)C)C(=O)N[C@@H](CC(N)=O)C(=O)N[C@@H](CO)C(=O)N[C@@H](CCSC)C(=O)N[C@@H](CCC(=O)O)C(=O)N[C@@H](CCCNC(=N)N)C(=O)N[C@H](C(=O)N[C@@H](CCC(=O)O)C(=O)N[C@@H](Cc1c[nH]c2ccccc12)C(=O)N[C@@H](CC(C)C)C(=O)N[C@@H](CCCNC(=N)N)C(=O)N[C@@H](CCCCN)C(=O)N[C@@H](CCCCN)C(=O)N[C@@H](CC(C)C)C(=O)N[C@@H](CCC(N)=O)C(=O)N[C@@H](CC(=O)O)C(=O)N[C@H](C(=O)N[C@@H](Cc1cnc[nH]1)C(=O)N[C@@H](CC(N)=O)C(=O)N[C@@H](Cc1ccccc1)C(N)=O)C(C)C)C(C)C [PTH(1-34)]

- fold lower estimated KD than the non-lipidated counterpart M-PTH(1-14) [2]: > 3 fold
Compound: Palm-M-PTH(1-14) (peptide)

- PHL2-PTH1R internalization into acidic compartments (pHL2-hPTH1R): did not induce internalization
Compound: L11,dW12,W23,Y36-PTHrP(7-36)
